Assay results taken from ChEMBL document CHEMBL1143669, “Triterpene acids from Poria cocos and their anti-tumor-promoting effects” (2007).
Active and inactive are the calls of the source. The rule behind the calls is not given here.

Assays:
Human gammaherpesvirus 4 [1] = test: Inhibition of TPA-induced Epstein-Barr virus early antigen activation in Raji cells at 10 mol ratio/32 pmol TPA relative to control; values are per cent of control
Human gammaherpesvirus 4 [2] = test: Effect on TPA-induced Epstein-Barr virus early antigen activation in Raji cells at 500 mol ratio/32 pmol TPA relative to control
Human gammaherpesvirus 4 [3] = test: Inhibition of TPA-induced Epstein-Barr virus early antigen activation in Raji cells at 100 mol ratio/32 pmol TPA relative to control; values are per cent of control
Raji = test: Cell viability of Raji cells; type: functional, Homo sapiens
Outline: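 Raji cells were exposed to test compound at 32 nmol, a 1000:1 mol ratio to TPA, and cell viability (%) was scored in the EBV-EA activation system.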

Human gammaherpesvirus 4 [4] = test: Effect on TPA-induced Epstein-Barr virus early antigen activation in Raji cells at 1000 mol ratio/32 pmol TPA relative to control
Mus musculus = test: Inhibition of DMBA initiated TPA-induced skin tumor promotion in mouse at 85 nmol after 20 weeks by in vivo two-stage carcinogenesis test; type: functional, organism-based

| SMILES | EBV-EA activation (% of control) (Human gammaherpesvirus 4 [1]) [%] | Activity (Human gammaherpesvirus 4 [2]) [%] | EBV-EA activation (% of control) (Human gammaherpesvirus 4 [3]) [%] | Activity (Raji) [%] | Activity (Human gammaherpesvirus 4 [4]) [%] | Activity (Mus musculus) |
| --- | --- | --- | --- | --- | --- | --- |
| C=C(C)[C@@H]1CCC2=C(CC[C@]3(C)[C@@H](C(CCC(=C)C(C)(C)O)C(=O)O)[C@H](O)C[C@@]23C)[C@@]1(C)CCC(=O)O (some centres not stated) [25-HYDROXYPORICOIC ACID H] | 82.8 | 16.7 | 57.5 | 70 | 0 |  |
| C=C(CCC(C(=O)O)[C@H]1[C@H](O)C[C@@]2(C)C3=CC[C@H]4C(C)(C)C(=O)CC[C@]4(C)C3=CC[C@]12C)C(C)(C)O (some centres not stated) | 91.7 | 39.5 | 65.3 | 70 | 0 |  |
| C=C(CC[C@@H](C(=O)O)[C@H]1CC[C@@]2(C)C3=CC[C@H]4C(C)(C)[C@@H](O)CC[C@]4(C)C3=CC[C@]12C)C(C)C [DEHYDROEBURICOIC ACID] | 100 | 45.1 | 74.9 | 70 | 8.7 |  |
| C=C(C)[C@@H]1CC=C2C(=CC[C@]3(C)[C@@H](C(CCC=C(C)C)C(=O)O)CC[C@@]23C)[C@@]1(C)CCC(=O)O (some centres not stated) [16-DEOXYPORICOIC ACID B] | 90 | 19.3 | 65 | 70 | 0 | Active |
| CC1=C(/C=C/C(C)=C/C=C/C(C)=C/C=C/C=C(C)/C=C/C=C(C)/C=C/C2=C(C)CCCC2(C)C)C(C)(C)CCC1 [BETA CAROTENE] | 100 | 34.2 | 82.1 | 70 | 8.6 |  |
| CC(C)=CCCC(C(=O)O)[C@H]1CC[C@@]2(C)C3=CC[C@H]4C(C)(C)C(=O)CC[C@]4(C)C3=CC[C@]12C (some centres not stated) [DEHYDROTRAMETENONIC ACID] | 94.2 | 30.1 | 71 | 70 | 0 |  |
| C=C(CCC(C(=O)O)[C@H]1CC[C@@]2(C)C3=CC[C@H]4C(C)(C)C(=O)CC[C@]4(C)C3=CC[C@]12C)C(C)C (some centres not stated) [DEHYDROEBURICONIC ACID] | 100 | 43.9 | 79.5 | 70 | 9.5 |  |
| C=C(CCC(C(=O)O)[C@H]1[C@H](O)C[C@@]2(C)[C@]34C=C[C@@]5(OO3)C(C)(C)[C@@H](O)CC[C@]5(C)C4=CC[C@]12C)C(C)C (some centres not stated) | 83.6 | 17.4 | 57.8 | 60 | 0 |  |
| C=C(CC[C@@H](C(=O)O)[C@H]1CC[C@@]2(C)C3=C(CC[C@]12C)[C@@]1(C)CC[C@H](O)C(C)(C)[C@@H]1CC3)C(C)C [EBURICOIC ACID] | 100 | 45.8 | 75.3 | 70 | 9.1 |  |
| C=C(CC[C@@H](C(=O)O)[C@H]1[C@H](O)C[C@@]2(C)C3=CC[C@@H](C(=C)C)[C@](C)(CCC(=O)OC)C3=CC[C@]12C)C(C)C [PORICOIC ACID AM] | 81.8 | 9.6 | 57.8 | 70 | 0 |  |
| C=C(CCC(C(=O)O)[C@H]1CC[C@@]2(C)C3=CC[C@@H](C(=C)C)[C@](C)(CCC(=O)OC)C3=CC[C@]12C)C(C)C (some centres not stated) [PORICOIC ACID CM] | 87.6 | 37.2 | 63.4 | 70 | 0 |  |
| C=C(CC[C@@H](C(=O)O)[C@H]1CC[C@@]2(C)C3=CC[C@@H](C(=C)C)[C@](C)(CCC(=O)O)C3=CC[C@]12C)C(C)C [PORICOIC ACID C] | 91.7 | 21.1 | 67.2 | 70 | 0 | Active |
| C=C(CCC(C(=O)O)[C@H]1[C@H](O)[C@H](O)[C@@]2(C)C3=CC[C@H]4C(C)(C)[C@@H](O)CC[C@]4(C)C3=CC[C@]12C)C(C)C (some centres not stated) | 91 | 22.5 | 70 | 70 | 0 |  |
| C=C(C)[C@@H]1CC=C2C(=CC[C@]3(C)[C@@H](C(CCC(=C)C(C)(C)O)C(=O)O)[C@H](O)C[C@@]23C)[C@@]1(C)CCC(=O)O (some centres not stated) [PORICOIC ACID D] | 81.5 | 15.3 | 56.1 | 70 | 0 |  |
| C=C(C)[C@@H]1CC=C2C(=CC[C@]3(C)[C@@H]([C@@H](CCC(=C)C(C)(C)O)C(=O)O)[C@H](O)C[C@@]23C)[C@@]1(C)CCC(=O)OC [PORICOIC ACID DM] | 86.3 | 18.1 | 59 | 70 | 0 |  |
| C=C(CCC(C(=O)O)[C@H]1[C@H](O)C[C@@]2(C)C3=CC[C@H]4C(C)(C)[C@@H](OC(C)=O)CC[C@]4(C)C3=CC[C@]12C)C(C)C (some centres not stated) [DEHYDROPACHYMIC ACID] | 95.1 | 28.1 | 72.4 | 70 | 0 |  |
| CC(C)=CCCC(C(=O)O)[C@H]1CC[C@@]2(C)C3=CC[C@H]4C(C)(C)[C@@H](O)CC[C@]4(C)C3=CC[C@]12C (some centres not stated) | 100 | 45.3 | 79.1 | 70 | 9.2 |  |
| C=C(CC[C@@H](C(=O)O)[C@H]1[C@H](O)C[C@@]2(C)C3=C(CC[C@]12C)[C@@]1(C)CC[C@H](OC(C)=O)C(C)(C)[C@@H]1CC3)C(C)C [PACHYMIC ACID] | 96.5 | 24.7 | 71.6 | 70 | 0 |  |
